{"source": "paper PMC12334608", "about": "(Nature Communications, 2025)", "key": {"ACOX-1.1 [1]": {"molecular_target": "T1, ACOX-1.1 (Caenorhabditis elegans, UniProt O62140)", "T1 sequence (O62140 1-674)": "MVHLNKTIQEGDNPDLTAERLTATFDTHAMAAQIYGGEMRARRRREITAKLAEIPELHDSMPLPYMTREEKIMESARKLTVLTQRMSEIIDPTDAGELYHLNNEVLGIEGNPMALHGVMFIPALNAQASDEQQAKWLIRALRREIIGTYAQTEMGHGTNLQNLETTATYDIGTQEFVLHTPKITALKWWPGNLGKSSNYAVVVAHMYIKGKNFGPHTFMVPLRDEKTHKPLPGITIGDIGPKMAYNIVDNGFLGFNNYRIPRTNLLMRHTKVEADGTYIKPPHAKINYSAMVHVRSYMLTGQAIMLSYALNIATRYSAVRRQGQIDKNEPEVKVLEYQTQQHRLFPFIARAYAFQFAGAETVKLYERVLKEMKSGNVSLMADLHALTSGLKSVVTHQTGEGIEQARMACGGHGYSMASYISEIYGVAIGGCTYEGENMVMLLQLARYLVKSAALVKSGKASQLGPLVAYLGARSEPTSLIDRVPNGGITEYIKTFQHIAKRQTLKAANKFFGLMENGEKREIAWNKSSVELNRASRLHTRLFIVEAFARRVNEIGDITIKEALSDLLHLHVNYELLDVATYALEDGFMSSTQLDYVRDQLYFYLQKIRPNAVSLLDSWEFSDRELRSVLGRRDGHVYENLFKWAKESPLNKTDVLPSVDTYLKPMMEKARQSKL", "assay": "Enzyme-coupled kinetic assay, wild-type ACOX-1.1 as purified", "format": "biochemical, C. elegans", "settings": "for rescue of the time-dependent decrease in enzymatic activity: incubation with FAD plus nucleotide, compared with ATP"}, "ACOX-1.1(E434A)": {"tested_on": "ACOX-1.1(E434A)", "assay": "FAD koff rate by fluorescence polarization", "format": "binding, C. elegans", "how_it_was_run": "(§1)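 FAD-bound, non-dialyzed enzyme at 5 μM was run in triplicate. FAD fluorescence anisotropy was recorded in polarization mode on a plate reader over 1 h, with 5 μM FAD alone as the gain/focus control. koff was obtained by fitting to a dissociation kinetics equation. Preparations were 46% (wild type) and 66% (E434A) FAD-bound per dimer.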"}, "ACOX-1.1(R343Q)": {"molecular_target": "T2, ACOX-1.1(R343Q) (Caenorhabditis elegans, UniProt O62140, R343Q)", "T2 sequence (O62140 1-674 R343Q)": "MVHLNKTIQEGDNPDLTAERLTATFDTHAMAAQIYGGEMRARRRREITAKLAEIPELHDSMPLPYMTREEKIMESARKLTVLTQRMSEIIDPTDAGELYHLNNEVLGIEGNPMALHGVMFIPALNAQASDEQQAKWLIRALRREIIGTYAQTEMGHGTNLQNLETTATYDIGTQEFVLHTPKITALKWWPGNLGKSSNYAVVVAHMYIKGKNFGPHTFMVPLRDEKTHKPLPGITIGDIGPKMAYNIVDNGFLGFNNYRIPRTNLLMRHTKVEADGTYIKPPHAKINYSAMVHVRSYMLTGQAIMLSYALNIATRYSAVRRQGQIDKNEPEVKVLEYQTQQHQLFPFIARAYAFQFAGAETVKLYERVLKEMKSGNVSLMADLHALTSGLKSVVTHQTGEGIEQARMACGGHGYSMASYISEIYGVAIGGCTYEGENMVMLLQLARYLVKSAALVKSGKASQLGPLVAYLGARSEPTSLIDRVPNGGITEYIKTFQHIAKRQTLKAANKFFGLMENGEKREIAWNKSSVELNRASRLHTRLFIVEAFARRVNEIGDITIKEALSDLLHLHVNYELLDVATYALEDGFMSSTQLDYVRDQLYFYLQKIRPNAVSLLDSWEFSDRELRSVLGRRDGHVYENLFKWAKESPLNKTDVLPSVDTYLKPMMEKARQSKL", "assay": "Enzyme-coupled kinetic assay, ACOX-1.1", "format": "biochemical, C. elegans"}, "apo ACOX-1.1 [2]": {"molecular_target": "T3, apo ACOX-1.1 (Caenorhabditis elegans, UniProt O62140)", "T3 sequence (O62140 1-674)": "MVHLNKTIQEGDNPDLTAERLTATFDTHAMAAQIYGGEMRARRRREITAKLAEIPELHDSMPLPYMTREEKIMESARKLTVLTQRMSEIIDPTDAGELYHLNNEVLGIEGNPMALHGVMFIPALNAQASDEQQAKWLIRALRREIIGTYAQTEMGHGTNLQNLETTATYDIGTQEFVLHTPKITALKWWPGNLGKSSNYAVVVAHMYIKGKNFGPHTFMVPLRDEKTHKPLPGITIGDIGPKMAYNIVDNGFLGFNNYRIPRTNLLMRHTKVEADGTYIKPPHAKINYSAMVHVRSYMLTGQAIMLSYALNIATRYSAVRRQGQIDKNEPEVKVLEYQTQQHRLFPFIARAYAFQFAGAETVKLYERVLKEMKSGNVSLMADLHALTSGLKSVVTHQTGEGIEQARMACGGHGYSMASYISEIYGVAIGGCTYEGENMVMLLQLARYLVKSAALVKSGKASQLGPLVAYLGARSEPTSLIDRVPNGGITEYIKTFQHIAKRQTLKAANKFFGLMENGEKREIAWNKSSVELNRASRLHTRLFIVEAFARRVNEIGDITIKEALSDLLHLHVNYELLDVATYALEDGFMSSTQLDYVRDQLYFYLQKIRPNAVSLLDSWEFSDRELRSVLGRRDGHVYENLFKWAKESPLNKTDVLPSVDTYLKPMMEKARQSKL", "assay": "FAD and ATP dissociation constants by fluorescence polarization", "format": "binding, C. elegans"}, "ACOX-1.1 [3]": {"molecular_target": "T1, ACOX-1.1", "assay": "FAD koff rate by fluorescence polarization", "format": "binding, C. elegans", "settings": "read-out: koff of FAD", "how_it_was_run": "as §1"}, "ACOX-1.1(R343A)": {"molecular_target": "T4, ACOX-1.1(R343A) (Caenorhabditis elegans, UniProt O62140, R343A)", "T4 sequence (O62140 1-674 R343A)": "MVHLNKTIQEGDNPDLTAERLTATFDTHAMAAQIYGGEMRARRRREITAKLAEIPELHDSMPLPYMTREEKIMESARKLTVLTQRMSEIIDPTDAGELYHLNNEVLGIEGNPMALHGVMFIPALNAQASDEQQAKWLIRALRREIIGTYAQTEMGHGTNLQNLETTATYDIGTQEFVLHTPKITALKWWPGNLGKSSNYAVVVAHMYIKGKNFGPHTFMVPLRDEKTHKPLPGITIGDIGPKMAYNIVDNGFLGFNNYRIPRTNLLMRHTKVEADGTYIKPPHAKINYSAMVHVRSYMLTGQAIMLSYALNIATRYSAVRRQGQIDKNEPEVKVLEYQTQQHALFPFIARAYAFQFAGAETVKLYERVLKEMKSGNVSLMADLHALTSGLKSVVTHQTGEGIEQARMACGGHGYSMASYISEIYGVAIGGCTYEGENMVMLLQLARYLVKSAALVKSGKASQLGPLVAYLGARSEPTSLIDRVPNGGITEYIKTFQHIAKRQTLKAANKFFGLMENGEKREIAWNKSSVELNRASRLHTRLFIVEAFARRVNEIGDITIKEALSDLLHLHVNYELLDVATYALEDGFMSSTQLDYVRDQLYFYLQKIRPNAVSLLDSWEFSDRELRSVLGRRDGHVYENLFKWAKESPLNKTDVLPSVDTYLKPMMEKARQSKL", "assay": "Enzyme-coupled kinetic assay, ACOX-1.1", "format": "biochemical, C. elegans"}, "apo ACOX-1.1 [4]": {"molecular_target": "T3, apo ACOX-1.1", "assay": "Enzyme-coupled kinetic assay, wild-type apo ACOX-1.1", "format": "biochemical, C. elegans"}, "SEC": {"molecular_target": "the molecule itself", "assay": "SEC"}}, "note": "Where two headings read alike, the source gives them in different places.", "data": [{"molecule": "Nc1ncnc2c1ncn2[C@@H]1O[C@H](COP(=O)(O)OP(=O)(O)O)[C@@H](O)[C@H]1O", "note": "[ADP]", "values": [{"measurement": "rescue of the time-dependent decrease in enzymatic activity", "setting": "ACOX-1.1 [1]", "result": "None of these nucleotides are able to rescue the time-dependent decrease in enzymatic activity as well as ATP"}]}, {"molecule": "Cc1cc2nc3c(=O)[nH]c(=O)nc-3n(C[C@H](O)[C@H](O)[C@H](O)COP(=O)(O)OP(=O)(O)OC[C@H]3O[C@@H](n4cnc5c(N)ncnc54)[C@H](O)[C@@H]3O)c2cc1C", "note": "[FAD]", "values": [{"measurement": "time in which about half of the bound FAD is lost", "setting": "ACOX-1.1(E434A); ACOX-1.1(E434A)", "result": "about half of the bound FAD is lost in an hour"}, {"measurement": "koff of FAD", "setting": "ACOX-1.1(E434A); catalytic mutant ACOX-1.1(E434A), 5 μM", "result": 0.0002, "unit": "s⁻¹"}, {"measurement": "EC50", "setting": "ACOX-1.1(R343Q)", "result": "> 1000", "unit": "µM"}, {"measurement": "Kd", "setting": "apo ACOX-1.1 [2]; KD of ACOX-1.1 for FAD, in the presence of ATP (350 μM)", "result": "~0.45", "unit": "µM"}, {"measurement": "KD of ACOX-1.1 for FAD", "setting": "apo ACOX-1.1 [2]; in the absence of ATP", "result": "could not be measured because it is too high"}, {"measurement": "koff", "setting": "ACOX-1.1 [3]", "result": 0.000536, "unit": "s⁻¹"}, {"measurement": "EC50", "setting": "ACOX-1.1(R343A)", "result": "> 1000", "unit": "µM"}, {"measurement": "FAD needed to obtain a similar amount of rescue with FAD alone", "setting": "ACOX-1.1 [1]; no ATP", "result": "at least 100 μM"}, {"measurement": "EC50", "setting": "apo ACOX-1.1 [4]; EC50 for FAD (high-affinity site), 350 μM ATP, 95% CI: 358–476 nM", "result": 0.385, "unit": "µM"}, {"measurement": "EC50", "setting": "apo ACOX-1.1 [4]; lower EC50 for FAD, absence of ATP, 95% CI: 6.1–27.5 μM", "result": 13, "unit": "µM"}, {"measurement": "EC50", "setting": "apo ACOX-1.1 [4]; read-out: EC50 for FAD (low-affinity site), estimated, 350 μM ATP, 95% CI: 74–203 μM", "result": 177, "unit": "µM"}]}, {"molecule": "Nc1ncnc2c1ncn2[C@H]1C[C@H](O)[C@@H](COP(=O)(O)OP(=O)(O)OP(=O)(O)O)O1", "note": "[deoxy-ATP]", "values": [{"measurement": "rescue of the time-dependent decrease in enzymatic activity", "setting": "ACOX-1.1 [1]", "result": "None of these nucleotides are able to rescue the time-dependent decrease in enzymatic activity as well as ATP"}]}, {"molecule": "Nc1nc2c(ncn2[C@@H]2O[C@H](COP(=O)(O)OP(=O)(O)OP(=O)(O)O)[C@@H](O)[C@H]2O)c(=O)[nH]1", "note": "[GTP]", "values": [{"measurement": "rescue of the time-dependent decrease in enzymatic activity", "setting": "ACOX-1.1 [1]", "result": "None of these nucleotides are able to rescue the time-dependent decrease in enzymatic activity as well as ATP"}]}, {"molecule": "Nc1ncnc2c1ncn2[C@@H]1O[C@H](COP(=O)(O)O)[C@@H](O)[C@H]1O", "note": "[AMP]", "values": [{"measurement": "rescue of the time-dependent decrease in enzymatic activity", "setting": "ACOX-1.1 [1]", "result": "None of these nucleotides are able to rescue the time-dependent decrease in enzymatic activity as well as ATP"}]}, {"molecule": "ACOX-1.1(H396G) (enzyme, C. elegans, UniProt O62140 1-674, looked up) MVHLNKTIQEGDNPDLTAERLTATFDTHAMAAQIYGGEMRARRRREITAKLAEIPELHDSMPLPYMTREEKIMESARKLTVLTQRMSEIIDPTDAGELYHLNNEVLGIEGNPMALHGVMFIPALNAQASDEQQAKWLIRALRREIIGTYAQTEMGHGTNLQNLETTATYDIGTQEFVLHTPKITALKWWPGNLGKSSNYAVVVAHMYIKGKNFGPHTFMVPLRDEKTHKPLPGITIGDIGPKMAYNIVDNGFLGFNNYRIPRTNLLMRHTKVEADGTYIKPPHAKINYSAMVHVRSYMLTGQAIMLSYALNIATRYSAVRRQGQIDKNEPEVKVLEYQTQQHRLFPFIARAYAFQFAGAETVKLYERVLKEMKSGNVSLMADLHALTSGLKSVVTGQTGEGIEQARMACGGHGYSMASYISEIYGVAIGGCTYEGENMVMLLQLARYLVKSAALVKSGKASQLGPLVAYLGARSEPTSLIDRVPNGGITEYIKTFQHIAKRQTLKAANKFFGLMENGEKREIAWNKSSVELNRASRLHTRLFIVEAFARRVNEIGDITIKEALSDLLHLHVNYELLDVATYALEDGFMSSTQLDYVRDQLYFYLQKIRPNAVSLLDSWEFSDRELRSVLGRRDGHVYENLFKWAKESPLNKTDVLPSVDTYLKPMMEKARQSKL", "values": [{"measurement": "stoichiometry N", "setting": "SEC", "result": 2}]}, {"molecule": "ACOX-1.1(R536E) (enzyme, C. elegans, UniProt O62140 1-674, looked up) MVHLNKTIQEGDNPDLTAERLTATFDTHAMAAQIYGGEMRARRRREITAKLAEIPELHDSMPLPYMTREEKIMESARKLTVLTQRMSEIIDPTDAGELYHLNNEVLGIEGNPMALHGVMFIPALNAQASDEQQAKWLIRALRREIIGTYAQTEMGHGTNLQNLETTATYDIGTQEFVLHTPKITALKWWPGNLGKSSNYAVVVAHMYIKGKNFGPHTFMVPLRDEKTHKPLPGITIGDIGPKMAYNIVDNGFLGFNNYRIPRTNLLMRHTKVEADGTYIKPPHAKINYSAMVHVRSYMLTGQAIMLSYALNIATRYSAVRRQGQIDKNEPEVKVLEYQTQQHRLFPFIARAYAFQFAGAETVKLYERVLKEMKSGNVSLMADLHALTSGLKSVVTHQTGEGIEQARMACGGHGYSMASYISEIYGVAIGGCTYEGENMVMLLQLARYLVKSAALVKSGKASQLGPLVAYLGARSEPTSLIDRVPNGGITEYIKTFQHIAKRQTLKAANKFFGLMENGEKREIAWNKSSVELNRASELHTRLFIVEAFARRVNEIGDITIKEALSDLLHLHVNYELLDVATYALEDGFMSSTQLDYVRDQLYFYLQKIRPNAVSLLDSWEFSDRELRSVLGRRDGHVYENLFKWAKESPLNKTDVLPSVDTYLKPMMEKARQSKL", "values": [{"measurement": "stoichiometry N", "setting": "SEC", "result": 2}]}]}
